Data: ChEMBL document CHEMBL3875205, “Macrocyclic MEK1/2 inhibitor with efficacy in a mouse model of cardiomyopathy caused by lamin A/C gene mutation” (Bioorg Med Chem, 2017)

Columns and labels:
[1] = Effect on body mass in LmnaH222P/H222P mouse model of cardiomyopathy at 3 mg/kg/day, po administered 6 days per week via gavage starting from 14 weeks of age up to 20 weeks of age (reference value: 23.19 +/- 0.43); type: ADME, organism-based, Heart; details: in vivo
Mus musculus [2] = test: Nephrotoxicity in LmnaH222P/H222P mouse model of cardiomyopathy assessed as interstitial nephritis at 3 to 6 mg/kg/day, po administered 6 days per week via gavage starting from 14 weeks of age up to 20 weeks of age by hematoxylin and eosin staining based assay; type: toxicity, organism-based; details: in vivo
Outline: (§1)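 Liver, kidney and spleen from male Lmna H222P/H222P mice given vehicle or 3 or 6 mg/kg/day by gavage 6 days/week from 14 to 20 weeks. Tissues were fixed in 4% formaldehyde for 48 h, paraffin-embedded, sectioned at 5 μm and stained with hematoxylin and eosin. Findings were recorded for each individual sample.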

Mus musculus [3] = test: Toxicity in LmnaH222P/H222P mouse model of cardiomyopathy assessed as serum creatinine level at 3 mg/kg/day, po administered 6 days per week via gavage starting from 14 weeks of age up to 20 weeks of age (reference value: 0.45 +/- 0.01 mg/dl); type: organism-based, Heart; details: in vivo
Mus musculus [4] = test: Toxicity in LmnaH222P/H222P mouse model of cardiomyopathy assessed as serum amylase activity at 6 mg/kg/day, po administered 6 days per week via gavage starting from 14 weeks of age up to 20 weeks of age (reference value: 1102 +/- 53.63 U/L); type: organism-based, Heart; details: in vivo
Mus musculus [5] = test: Protective activity in LmnaH222P/H222P mouse model of cardiomyopathy assessed as mean survival days at 6 mg/kg, po administered 6 days per week via gavage starting from 10 weeks of age continued up to mouse death (reference value: 202 day); type: functional, Heart
Mus musculus [6] = test: Toxicity in LmnaH222P/H222P mouse model of cardiomyopathy assessed as total bilirubin content in serum at 6 mg/kg/day, po administered 6 days per week via gavage starting from 14 weeks of age up to 20 weeks of age (reference value: 0.36 +/- 0.02 mg/L); type: organism-based, Heart; details: in vivo
Mus musculus [7] = test: Hepatotoxicity in LmnaH222P/H222P mouse model of cardiomyopathy assessed as inflammation at 3 to 6 mg/kg/day, po administered 6 days per week via gavage starting from 14 weeks of age up to 20 weeks of age by hematoxylin and eosin staining based assay; type: toxicity, organism-based; details: in vivo; outline: as §1
[8] = biological target: Dual specificity mitogen-activated protein kinase kinase; MEK1/2 (Homo sapiens, UniProt P36507+Q02750); test: Inhibition of MEK1/2 in human HT-29 cells assessed as reduction in cell proliferation after 72 hrs by CellTiter-Glo assay; type: cell-based
Outline: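 HT-29 cells were plated at 2,000/well in DMEM or RPMI with 10% FBS and left overnight at 37°C, 5% CO2. Medium was replaced with compound at 3-fold dilutions from 3.3 µM to 4.5 nM. After 72 h, viability was read by CellTiter-Glo luminescence and IC50 calculated.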

Mus musculus [9] = test: Hepatotoxicity in LmnaH222P/H222P mouse model of cardiomyopathy assessed as hepatocyte necrosis at 3 to 6 mg/kg/day, po administered 6 days per week via gavage starting from 14 weeks of age up to 20 weeks of age by hematoxylin and eosin staining based assay; type: toxicity, organism-based; details: hepatocytes; outline: as §1
Mus musculus [10] = test: Toxicity in LmnaH222P/H222P mouse model of cardiomyopathy assessed as serum alkaline phosphatase activity at 6 mg/kg/day, po administered 6 days per week via gavage starting from 14 weeks of age up to 20 weeks of age (reference value: 91.5 +/- 6.99 U/L); type: organism-based, Heart; details: in vivo
Mus musculus [11] = test: Protective activity in LmnaH222P/H222P mouse model of cardiomyopathy assessed as mean survival days at 3 mg/kg, po administered 6 days per week via gavage starting from 10 weeks of age continued up to mouse death (reference value: 202 day); type: functional, Heart
Mus musculus [12] = test: Toxicity in LmnaH222P/H222P mouse model of cardiomyopathy assessed as serum amylase activity at 3 mg/kg/day, po administered 6 days per week via gavage starting from 14 weeks of age up to 20 weeks of age (reference value: 1102 +/- 53.63 U/L); type: organism-based, Heart; details: in vivo
Mus musculus [13] = test: Toxicity in LmnaH222P/H222P mouse model of cardiomyopathy assessed as appearance of hemosiderin-laden macrophages in spleen at 3 to 6 mg/kg/day, po administered 6 days per week via gavage starting from 14 weeks of age up to 20 weeks of age by hematoxylin and eosin staining based assay; type: organism-based; details: in vivo; outline: as §1
Mus musculus [14] = test: Hepatotoxicity in LmnaH222P/H222P mouse model of cardiomyopathy assessed as cholestasis at 3 to 6 mg/kg/day, po administered 6 days per week via gavage starting from 14 weeks of age up to 20 weeks of age by hematoxylin and eosin staining based assay; type: toxicity, organism-based; details: in vivo; outline: as §1
Mus musculus [15] = test: Nephrotoxicity in LmnaH222P/H222P mouse model of cardiomyopathy assessed as glomeruli abnormalities at 3 to 6 mg/kg/day, po administered 6 days per week via gavage starting from 14 weeks of age up to 20 weeks of age by hematoxylin and eosin staining based assay; type: toxicity, organism-based; details: in vivo; outline: as §1
Mus musculus [16] = test: Toxicity in LmnaH222P/H222P mouse model of cardiomyopathy assessed as blood urea nitrogen level at 6 mg/kg/day, po administered 6 days per week via gavage starting from 14 weeks of age up to 20 weeks of age (reference value: 17.98 +/- 0.94 mg/dl); type: organism-based, Heart; details: in vivo
Mus musculus [17] = test: Toxicity in LmnaH222P/H222P mouse model of cardiomyopathy assessed as serum alkaline phosphatase activity at 3 mg/kg/day, po administered 6 days per week via gavage starting from 14 weeks of age up to 20 weeks of age (reference value: 91.5 +/- 6.99 U/L); type: organism-based, Heart; details: in vivo
Mus musculus [18] = test: Toxicity in LmnaH222P/H222P mouse model of cardiomyopathy assessed as ratio of blood urea nitrogen to serum creatinine at 6 mg/kg/day, po administered 6 days per week via gavage starting from 14 weeks of age up to 20 weeks of age (reference value: 20.14 +/- 1.25); type: organism-based, Heart; details: in vivo
[19] = Effect on body mass in LmnaH222P/H222P mouse model of cardiomyopathy at 6 mg/kg/day, po administered 6 days per week via gavage starting from 14 weeks of age up to 20 weeks of age (reference value: 23.19 +/- 0.43); type: ADME, organism-based, Heart; details: in vivo
Mus musculus [20] = test: Toxicity in LmnaH222P/H222P mouse model of cardiomyopathy assessed as serum alanine aminotransferase activity at 3 mg/kg/day, po administered 6 days per week via gavage starting from 14 weeks of age up to 20 weeks of age (reference value: 56 +/- 10.55 U/L); type: organism-based, Heart; details: in vivo
Mus musculus [21] = test: Toxicity in LmnaH222P/H222P mouse model of cardiomyopathy assessed as serum creatinine level at 6 mg/kg/day, po administered 6 days per week via gavage starting from 14 weeks of age up to 20 weeks of age (reference value: 0.45 +/- 0.01 mg/dl); type: organism-based, Heart; details: in vivo
Mus musculus [22] = test: Toxicity in LmnaH222P/H222P mouse model of cardiomyopathy assessed as serum alanine aminotransferase activity at 6 mg/kg/day, po administered 6 days per week via gavage starting from 14 weeks of age up to 20 weeks of age (reference value: 56 +/- 10.55 U/L); type: organism-based, Heart; details: in vivo
Mus musculus [23] = test: Toxicity in LmnaH222P/H222P mouse model of cardiomyopathy assessed as ratio of blood urea nitrogen to serum creatinine at 3 mg/kg/day, po administered 6 days per week via gavage starting from 14 weeks of age up to 20 weeks of age (reference value: 20.14 +/- 1.25); type: organism-based, Heart; details: in vivo
Mus musculus [24] = test: Toxicity in LmnaH222P/H222P mouse model of cardiomyopathy assessed as total bilirubin content in serum at 3 mg/kg/day, po administered 6 days per week via gavage starting from 14 weeks of age up to 20 weeks of age (reference value: 0.36 +/- 0.02 mg/L); type: organism-based, Heart; details: in vivo
Mus musculus [25] = test: Toxicity in LmnaH222P/H222P mouse model of cardiomyopathy assessed as blood urea nitrogen level at 3 mg/kg/day, po administered 6 days per week via gavage starting from 14 weeks of age up to 20 weeks of age (reference value: 17.98 +/- 0.94 mg/dl); type: organism-based, Heart; details: in vivo

O=S1(=O)Nc2c(cc(F)c(F)c2Nc2ccc(I)cc2F)OCC(O)C(O)CC12CC2 (single isomer, unassigned; form 1)
Activity [1]: 24.06
Activity (Mus musculus [2]): Non-Toxic
Activity (Mus musculus [3]): 0.46 mg/dL
Activity (Mus musculus [4]): 1086 U/L
MSD (Mus musculus [5]): 225 days
Activity (Mus musculus [6]): 0.37 mg/L
Activity (Mus musculus [7]): Non-Toxic
IC50 [8]: 16 nM
Activity (Mus musculus [9]): Non-Toxic
Activity (Mus musculus [10]): 113 U/L
MSD (Mus musculus [11]): 225 days
Activity (Mus musculus [12]): 1372 U/L
Activity (Mus musculus [13]): Non-Toxic
Activity (Mus musculus [14]): Non-Toxic
Activity (Mus musculus [15]): Non-Toxic
Activity (Mus musculus [16]): 19.12 mg/dL
Activity (Mus musculus [17]): 104.5 U/L
Ratio (Mus musculus [18]): 20.77
Activity [19]: 22.93
Activity (Mus musculus [20]): 69.6 U/L
Activity (Mus musculus [21]): 0.46 mg/dL
Activity (Mus musculus [22]): 69.6 U/L
Ratio (Mus musculus [23]): 19.66
Activity (Mus musculus [24]): 0.32 mg/L
Activity (Mus musculus [25]): 18.04 mg/dL
